Activity calls are given as the source filed them. The calls are words filed in the database; no cut-off is given here.
Key:
[1] = molecular target: T1, Histone deacetylase 3/Nuclear receptor corepressor 2 (HDAC3/NCoR2) (Homo sapiens, UniProt O15379); test: (§1) Inhibition of full length recombinant human C-terminal His-tagged HDAC3/N-terminal GST-tagged NCOR2 co-expressed in baculovirus expression system using Boc-Lys(acetyl)-AMC as substrate preincubated for 1 hr followed by substrate addition measured after 2 hrs by fluorescence assay
T1 sequence (O15379 whole entry): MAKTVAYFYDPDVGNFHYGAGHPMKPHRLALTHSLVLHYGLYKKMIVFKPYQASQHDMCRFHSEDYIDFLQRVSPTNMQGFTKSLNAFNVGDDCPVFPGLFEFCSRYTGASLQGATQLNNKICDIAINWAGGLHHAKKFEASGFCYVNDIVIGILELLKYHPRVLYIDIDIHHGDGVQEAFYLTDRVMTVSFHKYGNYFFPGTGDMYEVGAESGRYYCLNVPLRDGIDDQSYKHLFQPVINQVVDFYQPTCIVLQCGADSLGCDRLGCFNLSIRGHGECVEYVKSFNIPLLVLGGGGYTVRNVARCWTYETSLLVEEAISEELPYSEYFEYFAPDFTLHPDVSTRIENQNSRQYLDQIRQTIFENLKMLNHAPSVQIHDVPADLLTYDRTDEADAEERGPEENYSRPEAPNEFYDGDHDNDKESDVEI
T1 sequence (Q9Y618 whole entry, further chain): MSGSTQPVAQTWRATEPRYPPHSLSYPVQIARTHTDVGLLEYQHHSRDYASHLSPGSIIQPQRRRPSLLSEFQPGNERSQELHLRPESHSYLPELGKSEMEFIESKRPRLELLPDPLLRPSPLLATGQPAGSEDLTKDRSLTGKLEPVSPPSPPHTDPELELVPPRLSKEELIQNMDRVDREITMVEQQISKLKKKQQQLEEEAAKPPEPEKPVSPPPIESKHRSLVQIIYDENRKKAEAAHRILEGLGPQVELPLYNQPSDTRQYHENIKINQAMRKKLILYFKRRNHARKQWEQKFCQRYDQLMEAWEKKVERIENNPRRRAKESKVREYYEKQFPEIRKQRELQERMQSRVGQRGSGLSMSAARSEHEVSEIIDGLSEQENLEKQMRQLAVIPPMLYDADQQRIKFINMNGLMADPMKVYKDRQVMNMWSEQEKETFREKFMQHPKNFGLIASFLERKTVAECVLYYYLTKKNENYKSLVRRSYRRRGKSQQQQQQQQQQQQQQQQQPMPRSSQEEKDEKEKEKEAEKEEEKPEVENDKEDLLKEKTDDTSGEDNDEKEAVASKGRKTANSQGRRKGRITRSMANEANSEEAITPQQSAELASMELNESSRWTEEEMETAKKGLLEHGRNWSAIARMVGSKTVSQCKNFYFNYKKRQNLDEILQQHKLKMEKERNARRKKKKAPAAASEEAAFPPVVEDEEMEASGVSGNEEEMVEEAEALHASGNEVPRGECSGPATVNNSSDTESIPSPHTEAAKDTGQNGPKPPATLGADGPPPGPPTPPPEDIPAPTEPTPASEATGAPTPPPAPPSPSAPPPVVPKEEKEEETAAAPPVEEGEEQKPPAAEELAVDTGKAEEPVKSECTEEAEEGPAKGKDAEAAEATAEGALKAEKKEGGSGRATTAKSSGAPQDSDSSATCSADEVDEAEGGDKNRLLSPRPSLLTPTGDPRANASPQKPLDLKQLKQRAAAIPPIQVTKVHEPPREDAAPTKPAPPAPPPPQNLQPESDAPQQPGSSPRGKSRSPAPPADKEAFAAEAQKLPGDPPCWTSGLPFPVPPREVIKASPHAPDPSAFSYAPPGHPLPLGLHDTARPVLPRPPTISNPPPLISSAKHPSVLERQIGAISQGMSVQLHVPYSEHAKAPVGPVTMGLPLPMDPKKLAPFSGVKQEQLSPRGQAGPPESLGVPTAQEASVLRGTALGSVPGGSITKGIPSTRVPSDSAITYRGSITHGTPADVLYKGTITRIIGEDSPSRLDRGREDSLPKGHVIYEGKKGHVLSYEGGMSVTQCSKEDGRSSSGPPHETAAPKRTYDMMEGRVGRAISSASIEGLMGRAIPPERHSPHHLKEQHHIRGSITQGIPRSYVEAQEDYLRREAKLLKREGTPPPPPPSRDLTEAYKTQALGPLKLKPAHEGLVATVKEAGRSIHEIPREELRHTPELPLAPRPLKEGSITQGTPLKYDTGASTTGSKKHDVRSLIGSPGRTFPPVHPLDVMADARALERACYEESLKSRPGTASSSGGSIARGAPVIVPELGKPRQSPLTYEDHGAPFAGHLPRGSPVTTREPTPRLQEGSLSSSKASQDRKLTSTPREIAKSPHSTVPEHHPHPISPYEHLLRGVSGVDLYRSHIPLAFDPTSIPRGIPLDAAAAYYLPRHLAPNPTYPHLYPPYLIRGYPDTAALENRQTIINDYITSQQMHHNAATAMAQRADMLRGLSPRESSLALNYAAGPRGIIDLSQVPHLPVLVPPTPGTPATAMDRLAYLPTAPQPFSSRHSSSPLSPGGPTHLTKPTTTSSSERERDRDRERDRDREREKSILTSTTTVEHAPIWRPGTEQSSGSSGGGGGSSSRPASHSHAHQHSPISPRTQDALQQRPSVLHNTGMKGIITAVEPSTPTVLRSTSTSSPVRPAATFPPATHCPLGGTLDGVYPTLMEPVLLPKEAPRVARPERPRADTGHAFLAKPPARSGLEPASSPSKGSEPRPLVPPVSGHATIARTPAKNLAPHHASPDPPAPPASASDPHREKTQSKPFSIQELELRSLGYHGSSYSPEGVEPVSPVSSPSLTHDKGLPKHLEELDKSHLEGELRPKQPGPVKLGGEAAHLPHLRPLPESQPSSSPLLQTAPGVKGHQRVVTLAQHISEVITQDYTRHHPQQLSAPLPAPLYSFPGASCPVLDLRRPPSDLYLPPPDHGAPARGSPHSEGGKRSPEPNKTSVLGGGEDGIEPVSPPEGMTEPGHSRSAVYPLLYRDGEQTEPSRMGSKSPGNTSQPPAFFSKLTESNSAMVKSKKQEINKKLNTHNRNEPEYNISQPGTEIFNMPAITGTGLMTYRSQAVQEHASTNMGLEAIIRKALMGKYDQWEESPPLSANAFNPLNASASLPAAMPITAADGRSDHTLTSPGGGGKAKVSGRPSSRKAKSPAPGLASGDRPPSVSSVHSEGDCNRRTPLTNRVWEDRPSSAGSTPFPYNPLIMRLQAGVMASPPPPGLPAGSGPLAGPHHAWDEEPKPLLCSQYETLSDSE
Outline: (§2)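 Recombinant HDAC incubated with serial compound dilutions at 30 °C for 1 h. Reaction run 2 h at 30 °C, stopped with developer containing trypsin and TSA. Fluorescence read after 30 min at 360/460 nm. Inhibition relative to control wells; IC50 from variable-slope fit.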

[2] = molecular target: T2, Protein deacetylase HDAC6 (Homo sapiens, UniProt Q9UBN7); test: Inhibition of HDAC6 (unknown origin) using Boc-Lys(acetyl)-AMC as substrate preincubated for 1 hr followed by substrate addition measured after 2 hrs by fluorescence assay; outline: as §2
T2 sequence (Q9UBN7 whole entry): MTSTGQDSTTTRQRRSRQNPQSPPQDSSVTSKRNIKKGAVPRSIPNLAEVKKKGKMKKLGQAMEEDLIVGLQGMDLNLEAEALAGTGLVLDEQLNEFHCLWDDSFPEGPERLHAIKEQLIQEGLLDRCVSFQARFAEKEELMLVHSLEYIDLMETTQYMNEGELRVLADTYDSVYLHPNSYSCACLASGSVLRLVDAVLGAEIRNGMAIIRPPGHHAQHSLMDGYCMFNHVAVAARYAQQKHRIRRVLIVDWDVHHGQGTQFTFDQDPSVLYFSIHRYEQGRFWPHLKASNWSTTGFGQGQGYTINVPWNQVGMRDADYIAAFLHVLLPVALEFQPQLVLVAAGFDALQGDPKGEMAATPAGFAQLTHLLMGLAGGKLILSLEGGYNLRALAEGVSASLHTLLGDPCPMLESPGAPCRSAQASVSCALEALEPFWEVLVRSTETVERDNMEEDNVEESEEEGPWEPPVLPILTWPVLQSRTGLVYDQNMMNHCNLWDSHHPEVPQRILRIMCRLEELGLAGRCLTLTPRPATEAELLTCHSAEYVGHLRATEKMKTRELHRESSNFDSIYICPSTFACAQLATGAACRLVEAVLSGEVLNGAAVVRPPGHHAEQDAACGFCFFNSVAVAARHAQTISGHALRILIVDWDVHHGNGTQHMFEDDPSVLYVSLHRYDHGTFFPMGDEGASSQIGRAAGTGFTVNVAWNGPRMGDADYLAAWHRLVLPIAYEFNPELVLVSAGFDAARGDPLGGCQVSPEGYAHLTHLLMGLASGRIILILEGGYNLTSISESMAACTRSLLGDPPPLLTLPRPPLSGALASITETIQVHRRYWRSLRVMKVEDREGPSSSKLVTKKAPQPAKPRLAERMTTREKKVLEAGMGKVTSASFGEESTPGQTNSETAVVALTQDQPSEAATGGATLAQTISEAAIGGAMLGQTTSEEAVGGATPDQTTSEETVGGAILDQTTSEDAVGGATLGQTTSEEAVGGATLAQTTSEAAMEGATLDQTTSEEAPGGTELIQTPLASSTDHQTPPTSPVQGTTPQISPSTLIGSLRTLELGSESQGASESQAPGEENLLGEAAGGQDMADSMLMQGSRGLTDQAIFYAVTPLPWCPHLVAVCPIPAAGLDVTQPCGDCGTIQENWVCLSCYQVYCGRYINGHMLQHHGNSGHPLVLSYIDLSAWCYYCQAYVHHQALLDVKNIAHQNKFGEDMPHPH

Histone deacetylase 1 [3] = molecular target: T3, Histone deacetylase 1 (Homo sapiens, UniProt Q13547); test: Inhibition of full length recombinant human C-terminal FLAG/His-tagged HDAC1 expressed in baculovirus expression system using Boc-Lys(acetyl)-AMC as substrate preincubated for 1 hr followed by substrate addition measured after 2 hrs by fluorescence assay; outline: as §2
T3 sequence (Q13547 whole entry): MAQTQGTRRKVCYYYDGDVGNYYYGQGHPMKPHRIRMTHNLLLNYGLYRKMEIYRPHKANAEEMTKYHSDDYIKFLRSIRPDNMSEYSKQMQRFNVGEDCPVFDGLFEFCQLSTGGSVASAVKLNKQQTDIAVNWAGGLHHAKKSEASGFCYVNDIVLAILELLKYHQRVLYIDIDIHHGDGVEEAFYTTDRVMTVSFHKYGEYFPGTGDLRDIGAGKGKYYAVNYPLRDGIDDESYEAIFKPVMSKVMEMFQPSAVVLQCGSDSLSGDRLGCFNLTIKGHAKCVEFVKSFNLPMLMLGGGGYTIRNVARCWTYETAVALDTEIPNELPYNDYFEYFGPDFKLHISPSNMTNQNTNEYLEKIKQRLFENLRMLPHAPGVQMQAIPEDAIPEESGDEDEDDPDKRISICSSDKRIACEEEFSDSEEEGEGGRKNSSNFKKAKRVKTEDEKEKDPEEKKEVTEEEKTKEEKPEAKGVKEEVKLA

MV4-11 [4] = test: Antiproliferative activity against human MV4-11 cells after 48 hrs by CellTiter-Blue assay; assay type: functional, cell-based; details: MV4-11, 48 h
Histone deacetylase 2 [5] = molecular target: T4, Histone deacetylase 2 (Homo sapiens, UniProt Q92769); test: Inhibition of full length recombinant human C-terminal FLAG/His-tagged HDAC2 expressed in baculovirus expression system using Boc-Lys(acetyl)-AMC as substrate preincubated for 1 hr followed by substrate addition measured after 2 hrs by fluorescence assay; outline: as §2
T4 sequence (Q92769 whole entry): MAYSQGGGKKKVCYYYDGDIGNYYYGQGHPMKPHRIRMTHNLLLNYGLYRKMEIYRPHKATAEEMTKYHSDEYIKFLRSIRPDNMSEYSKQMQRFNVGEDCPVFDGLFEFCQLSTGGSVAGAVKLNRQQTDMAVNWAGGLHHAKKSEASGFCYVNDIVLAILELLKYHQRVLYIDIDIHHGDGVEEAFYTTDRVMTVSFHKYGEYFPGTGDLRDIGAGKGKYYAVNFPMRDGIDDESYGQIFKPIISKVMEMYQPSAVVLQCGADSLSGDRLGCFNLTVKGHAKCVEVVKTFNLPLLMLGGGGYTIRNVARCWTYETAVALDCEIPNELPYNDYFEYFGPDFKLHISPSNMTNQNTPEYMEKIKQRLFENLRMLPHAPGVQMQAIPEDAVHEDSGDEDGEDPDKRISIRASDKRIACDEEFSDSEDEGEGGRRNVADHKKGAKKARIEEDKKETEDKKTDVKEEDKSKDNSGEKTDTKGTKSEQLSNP

[6] = molecular target: T1, Histone deacetylase 3/Nuclear receptor corepressor 2 (HDAC3/NCoR2); test: Inhibition of full length recombinant human C-terminal His-tagged HDAC3/N-terminal GST-tagged NCOR2 co-expressed in baculovirus expression system using Boc-Lys(acetyl)-AMC as substrate preincubated for 15 mins followed by substrate addition measured after 2 hrs by fluorescence assay
[7] = molecular target: T1, Histone deacetylase 3/Nuclear receptor corepressor 2 (HDAC3/NCoR2); test: Inhibition of full length recombinant human C-terminal His-tagged HDAC3/N-terminal GST-tagged NCOR2 co-expressed in baculovirus expression system using Boc-Lys(acetyl)-AMC as substrate preincubated for 90 mins followed by substrate addition measured after 2 hrs by fluorescence assay
Histone deacetylase 1 [8] = molecular target: T3, Histone deacetylase 1; test: Inhibition of full length recombinant human C-terminal FLAG/His-tagged HDAC1 expressed in baculovirus expression system using Boc-Lys(acetyl)-AMC as substrate preincubated for 60 mins followed by substrate addition measured after 2 hrs by fluorescence assay
Outline: (§3)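 Recombinant HDAC1 was preincubated with serially diluted inhibitor at 30 °C for the stated time. Boc-Lys(acetyl)-AMC was then added and the reaction ran 2 h at 30 °C. It was stopped with a trypsin/trichostatin A developer, and fluorescence was read 30 min later (ex 360/em 460 nm). Inhibition was taken relative to control wells, and IC50 came from a variable-slope log(inhibitor)–normalized response fit.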

Histone deacetylase 2 [9] = molecular target: T4, Histone deacetylase 2; test: Inhibition of full length recombinant human C-terminal FLAG/His-tagged HDAC2 expressed in baculovirus expression system using Boc-Lys(acetyl)-AMC as substrate preincubated for 30 mins followed by substrate addition measured after 2 hrs by fluorescence assay
Outline: (§4)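 Recombinant HDAC2 preincubated with serial compound dilutions at 30 °C for 15, 30, 60 or 90 min. Boc-Lys(acetyl)-AMC added and reaction run 2 h at 30 °C, then stopped with trypsin/TSA developer. Fluorescence read at 360/460 nm; IC50 from variable-slope fit of control-normalized inhibition.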

[10] = molecular target: Histone deacetylase 3/Nuclear receptor corepressor 2 (HDAC3/NCoR2) (Homo sapiens) (UniProt O15379+Q9Y618); test: as §1, with “Mixed-type inhibition” for “Inhibition”, “2 hrs” for “1 hr”, “Lineweaver-Burk plot analysis” for “fluorescence assay”
Outline: (§5)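 Recombinant human HDAC2 or HDAC3 incubated 2 h at 30 °C with inhibitor at several concentrations in HDAC buffer. Serially diluted Boc-Lys(acetyl)-AMC added for 2 h, then quenched with 5 mg/mL trypsin and 1 μM TSA. Fluorescence read at 360/460 nm. Vmax and Km from Michaelis–Menten fits, shown as Lineweaver–Burk plots.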

[11] = molecular target: T1, Histone deacetylase 3/Nuclear receptor corepressor 2 (HDAC3/NCoR2); test: Inhibition of full length recombinant human C-terminal His-tagged HDAC3/N-terminal GST-tagged NCOR2 co-expressed in baculovirus expression system using Boc-Lys(acetyl)-AMC as substrate preincubated for 60 mins followed by substrate addition measured after 2 hrs by fluorescence assay
Histone deacetylase 2 [12] = molecular target: T4, Histone deacetylase 2; test: Mixed-type inhibition of full length recombinant human C-terminal FLAG/His-tagged HDAC2 expressed in baculovirus expression system using Boc-Lys(acetyl)-AMC as substrate preincubated for 2 hrs followed by substrate addition measured after 2 hrs by Lineweaver-Burk plot analysis; outline: as §5
Histone deacetylase 2 [13] = molecular target: T4, Histone deacetylase 2; test: Inhibition of full length recombinant human C-terminal FLAG/His-tagged HDAC2 expressed in baculovirus expression system using Boc-Lys(acetyl)-AMC as substrate preincubated for 90 mins followed by substrate addition measured after 2 hrs by fluorescence assay; outline: as §4
Histone deacetylase 1 [14] = molecular target: T3, Histone deacetylase 1; test: Inhibition of full length recombinant human C-terminal FLAG/His-tagged HDAC1 expressed in baculovirus expression system using Boc-Lys(acetyl)-AMC as substrate preincubated for 15 mins followed by substrate addition measured after 2 hrs by fluorescence assay; outline: as §3
Histone deacetylase 1 [15] = molecular target: T3, Histone deacetylase 1; test: Inhibition of full length recombinant human C-terminal FLAG/His-tagged HDAC1 expressed in baculovirus expression system using Boc-Lys(acetyl)-AMC as substrate preincubated for 30 mins followed by substrate addition measured after 2 hrs by fluorescence assay
Histone deacetylase 2 [16] = molecular target: T4, Histone deacetylase 2; test: Inhibition of full length recombinant human C-terminal FLAG/His-tagged HDAC2 expressed in baculovirus expression system using Boc-Lys(acetyl)-AMC as substrate preincubated for 60 mins followed by substrate addition measured after 2 hrs by fluorescence assay; outline: as §4
Histone deacetylase 1 [17] = molecular target: T3, Histone deacetylase 1; test: Inhibition of full length recombinant human C-terminal FLAG/His-tagged HDAC1 expressed in baculovirus expression system using Boc-Lys(acetyl)-AMC as substrate preincubated for 90 mins followed by substrate addition measured after 2 hrs by fluorescence assay; outline: as §3
Histone deacetylase 2 [18] = molecular target: T4, Histone deacetylase 2; test: Inhibition of full length recombinant human C-terminal FLAG/His-tagged HDAC2 expressed in baculovirus expression system using Boc-Lys(acetyl)-AMC as substrate preincubated for 15 mins followed by substrate addition measured after 2 hrs by fluorescence assay; outline: as §4
[19] = molecular target: T1, Histone deacetylase 3/Nuclear receptor corepressor 2 (HDAC3/NCoR2); test: Inhibition of full length recombinant human C-terminal His-tagged HDAC3/N-terminal GST-tagged NCOR2 co-expressed in baculovirus expression system using Boc-Lys(acetyl)-AMC as substrate preincubated for 30 mins followed by substrate addition measured after 2 hrs by fluorescence assay
MV4-11 [20] = test: Downregulation of HDAC6 protein expression in human MV4-11 cells at 5 uM after 24 hrs by Western blot analysis; assay type: functional, cell-based
Outline: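 MV4-11 cells treated 24 h at 0.25, 0.5, 1 and 2 μM, with 5 μM SAHA as reference. RIPA lysates normalized by BCA, run on 4–12% Bis-Tris gels, probed with primary antibodies at 1/1000 overnight at 4 °C. HDAC6 and acetylated histones/tubulin detected; actin as loading control. Representative of n = 2.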

SMILES | IC50 [1] | IC50 [2] | IC50 (Histone deacetylase 1 [3]) | IC50 (Histone deacetylase 2 [5]) | other results
COc1ccc(C(=O)N[C@@H](Cc2c[nH]c3ccccc23)C(=O)NCc2ccc(C(=O)NNc3ccccc3)cc2)cc1 | > 5000 nM | > 100 µM | > 5000 nM | > 5000 nM | EC50 (MV4-11 [4]): > 20 µM
COc1ccc(C(=O)N[C@@H](Cc2c[nH]c3ccccc23)C(=O)NCc2ccc(C(=O)Nc3ccccc3N)cc2)cc1 | – | > 100 µM | – | – | IC50 [6]: 939 nM; IC50 [7]: 135 nM; IC50 (Histone deacetylase 1 [8]): 49.8 nM; IC50 (Histone deacetylase 2 [9]): 252 nM; inhibition [10]: Active; IC50 [11]: 184 nM; inhibition (Histone deacetylase 2 [12]): Active; IC50 (Histone deacetylase 2 [13]): 121 nM; IC50 (Histone deacetylase 1 [14]): 99.9 nM; IC50 (Histone deacetylase 1 [15]): 64.9 nM; IC50 (Histone deacetylase 2 [16]): 169 nM; IC50 (Histone deacetylase 1 [17]): 34.5 nM; IC50 (Histone deacetylase 2 [18]): 348 nM; IC50 [19]: 433 nM
CCCNNC(=O)CCCCCCCNC(=O)[C@H](Cc1c[nH]c2ccccc12)NC(=O)c1ccc(OC)cc1 | 12.1 nM | > 100 µM | 52.8 nM | 199 nM | –
COc1ccc(C(=O)N[C@@H](Cc2c[nH]c3ccccc23)C(=O)NCc2ccc(C(=O)NNC3CCCC3)cc2)cc1 | > 5000 nM | > 100 µM | > 5000 nM | > 5000 nM | EC50 (MV4-11 [4]): > 20 µM
O=C(CCCCCCC(=O)Nc1ccccc1)NO | – | – | – | – | Activity (MV4-11 [20]): Active
CCNNC(=O)c1ccc(CNC(=O)[C@H](Cc2c[nH]c3ccccc23)NC(=O)c2ccc(OC)cc2)cc1 | 34.9 nM | 0.393 µM | 95.5 nM | 88.8 nM | –
CCCCNNC(=O)c1ccc(CNC(=O)[C@H](Cc2c[nH]c3ccccc23)NC(=O)c2ccc(OC)cc2)cc1 | 16.5 nM | > 100 µM | 53.7 nM | 193 nM | –
CCCNNC(=O)CCCCCCNC(=O)[C@H](Cc1c[nH]c2ccccc12)NC(=O)c1ccc(OC)cc1 | 5.2 nM | > 100 µM | 91.6 nM | 191 nM | –
CCCNNC(=O)/C=C/c1ccc(OC[C@H](Cc2c[nH]c3ccccc23)NC(=O)c2ccc(OC)cc2)cc1 | 2.82 nM | > 100 µM | 28.9 nM | 283 nM | EC50 (MV4-11 [4]): 0.243 µM
CCCNNC(=O)c1ccc(CNC(=O)[C@H](Cc2c[nH]c3ccccc23)NC(=O)c2ccc(OC)cc2)cc1 | – | > 100 µM | 63.3 nM | 287 nM | IC50 (Histone deacetylase 1 [8]): 50.1 nM; IC50 (Histone deacetylase 2 [9]): 367 nM; inhibition [10]: Active; inhibition (Histone deacetylase 2 [12]): Active; IC50 (Histone deacetylase 2 [13]): 194 nM; IC50 (Histone deacetylase 1 [14]): 91.2 nM; IC50 (Histone deacetylase 2 [16]): 260 nM; IC50 (Histone deacetylase 1 [17]): 32.9 nM; IC50 (Histone deacetylase 2 [18]): 424 nM
CCCNNC(=O)CCCCCNC(=O)[C@H](Cc1c[nH]c2ccccc12)NC(=O)c1ccc(OC)cc1 | 12.4 nM | > 100 µM | 80.2 nM | 209 nM | –
CCCCCNNC(=O)c1ccc(CNC(=O)[C@H](Cc2c[nH]c3ccccc23)NC(=O)c2ccc(OC)cc2)cc1 | 10.9 nM | > 100 µM | 29.8 nM | 332 nM | –
